The text below walks through data of ChEMBL document CHEMBL1124174, “Substituted benzamides. 1. Potential nondopaminergic antagonists of chemotherapy-induced nausea and emesis” (J Med Chem, 1988).

Assay [1] has as its target D(2) dopamine receptor (Canis lupus familiaris) (UniProt Q9GJU1). Description: In vivo antagonism activity against dopamine D2 receptor was measured as emesis in dog when administered subcutaneously. Type of assay: functional, organism-based.
The subject of assay [2] is Canis familiaris. In words: In vivo antagonism of cisplatin-induced emesis in dog measured as emetic episodes, twice the dose of 3 mg/kg in 3 dogs. The format is functional, Canis lupus familiaris. In outline:
(§1)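 Nonfasted mature male or female beagles were dosed sc twice, 30 min before and 120 min after cisplatin (3 mg/kg iv; 3 mg/mL in warm 0.9% saline, used immediately). Emesis was observed up to 5 h; events within 2 min counted as one episode. Results were given as mean emetic episodes and % protection versus a dynamic control (historical and concurrent saline means pooled). t test versus saline.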

The target of assay [3] is D(2) dopamine receptor (Rattus norvegicus, UniProt P61169). Description: In vitro antagonistic activity against Dopamine receptor D2 was evaluated for the inhibition of [3H]spiperone binding. In outline:
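Rat striatal membranes were prepared by differential centrifugation in 50 mM Tris pH 7.4 at 4 °C. Membrane protein (10 mg) was incubated 15 min at 37 °C with 0.1 nM [3H]spiperone and varying competitor concentrations. Buffer: 50 mM Tris HCl pH 7.5, 0.1% ascorbic acid, pargyline, 120 mM NaCl, 5 mM KCl, 2 mM CaCl2, 1 mM MgCl2. (+)-Butaclamol defined nonspecific binding. Bound ligand was collected by filtration and scintillation counted. IC50 by log-logit regression.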

The test system of assay [4] is Canis familiaris. Description: In vivo antagonism of cisplatin-induced emesis in dog measured as percentage protection for twice the dose of 3 mg/kg in 2 dogs. The format is functional, Canis lupus familiaris. The method, boiled down: as §1
Assay [5] has as its system Mustela putorius furo. In words: In vivo antagonism of cisplatin-induced emesis in ferret measured as emetic episodes, twice the dose of 3 mg/kg and in 3 ferrets. The format is functional. The method, boiled down:
(§2)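 Nonfasted castrated male Fitch ferrets (1–1.5 kg) had jugular catheters implanted ≥48 h earlier under anesthesia. Compounds or saline were given iv twice, 5 min before and 90 min after cisplatin (12 mg/kg iv; 12 mg/mL in warm 0.9% saline). Emesis was observed up to 4 h; events within 1 min counted as one episode. Results were given as mean emetic episodes and % protection versus a pooled historical/concurrent control. t test versus saline.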

In assay [6] the test system is Mustela putorius furo. In words: In vivo antagonism of cisplatin-induced emesis in ferret measured as percentage protection for twice the dose of 3 mg/kg and in 3 ferrets. The format is functional. The method, boiled down: as §2
For assay [7], the target named is D(2) dopamine receptor (Rattus norvegicus) (UniProt P61169). In words: In vivo antagonism activity against D2 receptor was measured as stereotypy in rat when administered subcutaneously. Type of assay: functional, organism-based. In outline:
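Male Long Evans rats (275 g) were dosed sc in dilute aqueous HCl (pH 4.5-5.5) 30 min before apomorphine (1 mg/kg sc).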

Assay [8] has the same target. In words: In vivo antagonistic activity against dopamine D2 receptor was measured as catalepsy in rat when administered subcutaneously. Type of assay: functional, organism-based. The method, boiled down: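 Male Long Evans rats (275 g) received graded sc doses in dilute aqueous HCl (pH 4.5-5.5). They were observed 180 min for catalepsy, scored when the animal stayed stationary ≥15 s on a four-cork template.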

Assay [9] has as its system Canis familiaris. Description: In vivo antagonism of cisplatin-induced emesis in dog measured as emetic episodes, twice the dose of 6 mg/kg in 3 dogs. Type of assay: functional, Canis lupus familiaris. The method, boiled down:
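Nonfasted mature male or female beagles received test compound or saline sc twice, 30 min before and 120 min after cisplatin (3 mg/kg iv; 3 mg/mL in warm 0.9% saline, used at once). Emesis observed up to 5 h. Emetic episode = expulsion of stomach content; events within 2 min counted as one. Protection calculated against a dynamic control (historical mean pooled with concurrent saline control).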

Assay [10] has as its system Canis familiaris. Description: In vivo antagonism of cisplatin-induced emesis in dog measured as emetic episodes, twice the dose of 1 mg/kg in 2 dogs. The format is functional, Canis lupus familiaris. In outline:
as §1

For assay [11], the system named is Canis familiaris. Description: In vivo antagonism of cisplatin-induced emesis in dog measured as percentage protection for twice the dose of 1 mg/kg in 2 dogs. The format is functional, Canis lupus familiaris. The method, boiled down:
as §1

For assay [12], the system named is Mustela putorius furo. In words: In vivo antagonism of cisplatin-induced emesis in ferret measured as percentage protection for twice the dose of 0.3 mg/kg and in 3 ferrets. Type of assay: functional. In outline: as §2
Assay [13] relates to Mustela putorius furo. Description: In vivo antagonism of cisplatin-induced emesis in ferret measured as emetic episodes, twice the dose of 0. 3 mg/kg and in 3 ferrets. The format is functional. In outline:
as §2

Assay [14] relates to Canis familiaris. Description: In vivo antagonism of cisplatin-induced emesis in dog measured as emetic episodes, twice the dose of 6 mg/kg in 2 dogs. The format is functional, Canis lupus familiaris. In outline: as §1
The subject of assay [15] is Canis familiaris. In words: In vivo antagonism of cisplatin-induced emesis in dog measured as percentage protection for twice the dose of 6 mg/kg in 2 dogs. The format is functional, Canis lupus familiaris. In outline:
as §1

The subject of assay [16] is Mustela putorius furo. In words: In vivo antagonism of cisplatin-induced emesis in ferret measured as percentage protection for twice the dose of 3 mg/kg and in 2 ferrets. Type of assay: functional. In outline: as §2
Assay [17] concerns Canis familiaris. Description: In vivo antagonism of cisplatin-induced emesis in dog measured as percentage protection for twice the dose of 0.2 mg/kg in 4 dogs. The format is functional, Canis lupus familiaris. In outline:
as §1

Assay [18] relates to Canis familiaris. Description: In vivo antagonism of cisplatin-induced emesis in dog measured as percentage protection for twice the dose of 0.8 mg/kg in 3 dogs. Type of assay: functional, Canis lupus familiaris. The method, boiled down:
as §1

Assay [19] concerns Canis familiaris. Description: Protection against cisplatin-induced emesis in dog measured as percentage protection for twice the dose of 0.2 mg/kg. Type of assay: functional, Canis lupus familiaris.
Assay [20] relates to Canis familiaris. In words: Protection against cisplatin-induced emesis in dog measured as percentage protection for twice the dose of 0.8 mg/kg and in 3 dogs(1 protected). The format is functional, Canis lupus familiaris.
Assay [21] concerns Canis familiaris. Description: Protection against cisplatin-induced emesis in dog measured as percentage protection for twice the dose of 2.5 mg/kg and in 4 dogs(2 protected). The format is functional, Canis lupus familiaris.
Assay [22] concerns Canis familiaris. In words: (§3) In vivo antagonism of cisplatin-induced emesis in dog measured as emetic episodes, twice the dose of 2.5 mg/kg in 4 dogs. The format is functional, Canis lupus familiaris. In outline:
as §1

For assay [23], the system named is Canis familiaris. The description is as §3. Type of assay: functional, Canis lupus familiaris. The method, boiled down: as §1
The source holds these as a separate data set.

The test system of assay [24] is Canis familiaris. Description: […] cisplatin-induced emesis in dog was measured for as stereotypy when administered iv twice daily. The format is functional. The settings on record: Canis lupus familiaris.
Assay [25] relates to Canis familiaris. Description: (§4) In vivo antagonism of cisplatin-induced emesis in dog measured as emetic episodes, twice the dose of 0.2 mg/kg in 4 dogs. The format is functional, Canis lupus familiaris. In outline:
as §1

Assay [26] has as its system Canis familiaris. Described as §4. The format is functional, Canis lupus familiaris. In outline: as §1
This is another data set of the same source.

Assay [27] deals with Canis familiaris. In words: (§5) In vivo antagonism of cisplatin-induced emesis in dog measured as emetic episodes, twice the dose of 0.8 mg/kg in 3 dogs. Type of assay: functional, Canis lupus familiaris. The method, boiled down: as §1
In assay [28] the test system is Canis familiaris. Described as §5. Type of assay: functional, Canis lupus familiaris. In outline:
as §1
The source holds these as a separate data set.

The test system of assay [29] is Canis familiaris. In words: In vivo antagonism of cisplatin-induced emesis in dog measured as percentage protection for twice the dose of 2.5 mg/kg in 4 dogs. The format is functional, Canis lupus familiaris. In outline:
as §1

For assay [30], the system named is Mustela putorius furo. In words: In vivo antagonism of cisplatin-induced emesis in ferret measured as percentage protection for twice the dose of 0.2 mg/kg in 4 ferrets. Type of assay: functional. In outline: as §2
In assay [31] the test system is Mustela putorius furo. In words: In vivo antagonism of cisplatin-induced emesis in ferret measured as emetic episodes, twice the dose of 2.5 mg/kg in 5 ferrets. Type of assay: functional. In outline: as §2
Assay [32] concerns Mustela putorius furo. In words: In vivo antagonism of cisplatin-induced emesis in ferret measured as emetic episodes, twice the dose of 0.2 mg/kg in 4 ferrets. The format is functional. In outline:
as §2

In assay [33] the test system is Mustela putorius furo. In words: In vivo antagonism of cisplatin-induced emesis in ferret measured as emetic episodes, twice the dose of 0.8 mg/kg in 5 ferrets. The format is functional. In outline: as §2
Assay [34] has as its system Mustela putorius furo. Description: In vivo antagonism of cisplatin-induced emesis in ferret measured as percentage protection for twice the dose of 0.8 mg/kg in 5 ferrets. Type of assay: functional. The method, boiled down: as §2
The test system of assay [35] is Mustela putorius furo. Description: (§6) In vivo antagonism of cisplatin-induced emesis in ferret measured as percentage protection for twice the dose of 2.5 mg/kg in 5 ferrets. Type of assay: functional. The method, boiled down: as §2
Assay [36] relates to Mustela putorius furo. The description is as §6. The format is functional. The method, boiled down: as §2
The source holds these as a separate data set.

Assay [37] concerns Mustela putorius furo. Description: antagonism of cisplatin-induced emesis in ferret measured when administered intravenously twice daily. Particulars: iv.

Each structure is given as a SMILES string. Values joined by “and” are separate entries in the source; they are usually repeats but may differ in a detail not shown here. Equal values may be shown once.

Chain of D(2) dopamine receptor (Rattus norvegicus) (P61169 whole entry): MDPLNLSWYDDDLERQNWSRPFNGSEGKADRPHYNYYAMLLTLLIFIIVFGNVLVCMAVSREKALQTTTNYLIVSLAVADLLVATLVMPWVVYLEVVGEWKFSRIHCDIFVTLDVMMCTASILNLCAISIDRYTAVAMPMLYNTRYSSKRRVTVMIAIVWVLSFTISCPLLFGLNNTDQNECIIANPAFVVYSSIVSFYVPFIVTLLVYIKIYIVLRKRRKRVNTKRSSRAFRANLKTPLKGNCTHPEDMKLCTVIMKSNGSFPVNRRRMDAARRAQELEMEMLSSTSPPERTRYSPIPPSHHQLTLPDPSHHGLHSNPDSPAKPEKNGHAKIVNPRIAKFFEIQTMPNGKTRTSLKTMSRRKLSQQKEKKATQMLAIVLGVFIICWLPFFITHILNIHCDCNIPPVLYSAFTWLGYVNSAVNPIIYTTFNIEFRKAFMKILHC
Chain of D(2) dopamine receptor (P61169 whole entry): as above
Chain of D(2) dopamine receptor (Canis lupus familiaris) (Q9GJU1 whole entry): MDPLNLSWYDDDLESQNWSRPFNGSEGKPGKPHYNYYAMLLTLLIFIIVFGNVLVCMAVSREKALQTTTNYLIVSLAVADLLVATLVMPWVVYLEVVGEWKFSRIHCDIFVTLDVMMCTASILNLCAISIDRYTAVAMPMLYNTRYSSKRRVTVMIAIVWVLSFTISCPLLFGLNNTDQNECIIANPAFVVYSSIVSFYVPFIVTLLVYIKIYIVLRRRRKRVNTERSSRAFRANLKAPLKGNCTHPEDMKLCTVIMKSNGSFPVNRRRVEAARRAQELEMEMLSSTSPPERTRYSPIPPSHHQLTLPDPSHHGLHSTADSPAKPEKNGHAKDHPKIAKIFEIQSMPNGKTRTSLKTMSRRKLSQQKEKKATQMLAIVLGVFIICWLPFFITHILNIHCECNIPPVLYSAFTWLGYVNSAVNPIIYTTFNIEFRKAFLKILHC

For `CCN(CC)CCNC(=O)c1cc(Cl)c(N)cc1OCC#N`, the median effective dose (ED50) in assay [1] was > 3 mg/kg; in [7], > 40 mg/kg; in [8], > 40 mg/kg. Further, the Emetic episodes in [2] is 4.7; in assay [5], 0.7. Also, the IC50 in [3] is > 1000 nM. Moreover, the Protection in [4] amounted to 63%; in [6], 90%.

With `C=CCN1CCCC1CNC(=O)c1cc2nn[nH]c2cc1OC` (configuration not stated) [ALIZAPRIDE], the ED50 was 0.3 mg/kg in [1], > 40 mg/kg in assay [7] and > 40 mg/kg in assay [8]. Also, the Emetic episodes in assay [2] is listed as 4.3; in [9] it was 4.7; in assay [5], 5. The Protection in assay [4] (3 mg/kg) was 69% and 66%; in assay [6], 27%.

As for `CCN(CC)CCNC(=O)c1cc(Cl)c(N)cc1OCC(OC)OC`, the ED50 is > 3 mg/kg in [1], > 40 mg/kg in [7] and > 40 mg/kg in assay [8]. Besides, in [3], the IC50 is > 1000 nM. Moreover, the Emetic episodes in assay [10] was found to be 1.5; in assay [5] it was 1.3; in assay [13], 6.7. For the same compound, the Protection in [11] was found to be 88%; in [12] it was 0%; in assay [6] it was 82%.

Turning to `CCN(CC)CCNC(=O)c1cc(Cl)c(N)cc1O`, the ED50 is > 1 mg/kg in assay [1], > 40 mg/kg in assay [7] and > 40 mg/kg in assay [8]. Also, the half-maximal inhibitory concentration (IC50) in assay [3] was > 1000 nM. The same compound yielded an Emetic episodes in assay [14] of 2. Moreover, the values for the Protection in assay [15] and in assay [16] were 84% and 40%, respectively.

On to `CCN(CC)CCNC(=O)c1cc(Cl)c(N)cc1OC` [METOCLOPRAMIDE], for which the Protection is reported as 58% in assay [17]; 92% in assay [18]; 58% in assay [19]; 92% in assay [20]; 92% in assay [21]; 92% in assay [29]. In addition, the Protection in assay [30] is 22% and 21%; in [34], 73% and 66%; in assay [35], 91%; in [36], 90%. Besides, the Emetic episodes in [22] is 1; in assay [23] it was 1; in [25], 5; in assay [26], 5; in assay [27], 1; in assay [28] it was 1. Besides, the Emetic episodes in assay [31] was 0.6; in [32], 5.5; in assay [33], 2.4. The ED50 stood at 0.18 mg/kg in assay [24]; 0.36 mg/kg in assay [1]; 4 mg/kg in [7]; 26 mg/kg in assay [8]; 0.53 mg/kg in assay [37].
